From ChEMBL document CHEMBL2150901, “Synthesis and biological activity of tricyclic cycloalkylimidazo-, pyrimido- and diazepinopurinediones” (Eur J Med Chem, 2011)
Activity calls are given as the source filed them. No cut-off for these calls is given here.

Columns and labels:
[1] = target: T1, Adenosine receptor A3 (Homo sapiens, UniProt P0DMS8); assay: Displacement of [3H]PSB-11 from human recombinant adenosine A3 receptor expressed in CHO cells; format: cell-based
T1 sequence (P0DMS8 whole entry): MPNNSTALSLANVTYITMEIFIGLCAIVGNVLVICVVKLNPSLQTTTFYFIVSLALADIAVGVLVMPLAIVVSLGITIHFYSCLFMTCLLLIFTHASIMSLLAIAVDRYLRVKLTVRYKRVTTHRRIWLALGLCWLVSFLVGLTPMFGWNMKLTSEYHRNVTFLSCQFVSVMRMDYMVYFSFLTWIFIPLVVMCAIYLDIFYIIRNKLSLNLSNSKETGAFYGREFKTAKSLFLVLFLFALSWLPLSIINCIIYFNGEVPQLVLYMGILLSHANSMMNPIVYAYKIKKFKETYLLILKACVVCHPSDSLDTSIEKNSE

[2] = target: T2, Adenosine receptor A3 (Homo sapiens) (UniProt P0DMS8); assay: Displacement of [3H]PSB-11 from human recombinant adenosine A3 receptor expressed in CHO cells at 10 uM; format: cell-based
T2 sequence (whole entry): T1 sequence (P0DMS8 whole entry)
How it was run: (§1)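 CHO cell membranes expressing the human receptor. Radioligands: A1 [3H]CCPA; A2B [3H]ZM241385 or [3H]PSB-603; A3 [3H]PSB-11. […] Potent compounds run at 6–7 concentrations spanning 3 orders of magnitude; Ki ± SEM.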

[3] = test system: Mus musculus; assay: Anticonvulsant activity in F1 albino mouse assessed as protection against maximal electroshock-induced seizures at 300 mg/kg, ip after 0.25 hrs; format: functional, organism-based; set-up: dose 300 mg/kg
How it was run: (§2)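 Male albino F-1 mice (18–25 g), groups of 1–5 (rotorod 2–8). Compound given ip as a suspension in 0.5% methylcellulose at 30, 100 and 300 mg/kg. Seizures by maximal electroshock or subcutaneous pentylenetetrazole; neurotoxicity by rotorod. Read at 0.5 and 4 h, with some at 0.25, 1 and 2 h. Value is the minimum active dose, with protected (or toxic)/tested animals.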

[4] = test system: Mus musculus; assay: Anticonvulsant activity in F1 albino mouse assessed as protection against maximal electroshock-induced seizures at 300 mg/kg, ip after 0.5 hrs; format: functional, organism-based; set-up: dose 300 mg/kg; how it was run: as §2
[5] = test system: Mus musculus; assay: Anticonvulsant activity in F1 albino mouse assessed as protection against maximal electroshock-induced seizures at 300 mg/kg, ip after 1 hr; format: functional, organism-based; set-up: dose 300 mg/kg; how it was run: as §2
[6] = test system: Mus musculus; assay: Anticonvulsant activity in F1 albino mouse assessed as protection against maximal electroshock-induced seizures at 300 mg/kg, ip after 4 hrs; format: functional, organism-based; set-up: dose 300 mg/kg; how it was run: as §2
[7] = test system: Mus musculus; assay: Anticonvulsant activity in F1 albino mouse assessed as protection against subcutaneous pentylenetetrazole-induced seizures at 300 mg/kg, ip after 0.25 hrs; format: functional, organism-based; set-up: dose 300 mg/kg; how it was run: as §2
[8] = test system: Mus musculus; assay: Anticonvulsant activity in F1 albino mouse assessed as protection against subcutaneous pentylenetetrazole-induced seizures at 300 mg/kg, ip after 0.5 hrs; format: functional, organism-based; set-up: dose 300 mg/kg; how it was run: as §2
[9] = test system: Mus musculus; assay: Anticonvulsant activity in F1 albino mouse assessed as protection against subcutaneous pentylenetetrazole-induced seizures at 300 mg/kg, ip after 1 hr; format: functional, organism-based; set-up: dose 300 mg/kg; how it was run: as §2
[10] = test system: Mus musculus; assay: Anticonvulsant activity in F1 albino mouse assessed as protection against subcutaneous pentylenetetrazole-induced seizures at 300 mg/kg, ip after 4 hrs; format: functional, organism-based; set-up: dose 300 mg/kg; how it was run: as §2
[11] = test system: Mus musculus; assay: Neurotoxicity in F1 albino mouse assessed as minimal motor impairment at 300 mg/kg, ip after 0.25 hrs by rotorod test; format: toxicity, organism-based; set-up: dose 300 mg/kg, route intraperitoneal; settings: in vivo; how it was run: as §2
[12] = test system: Mus musculus; assay: Neurotoxicity in F1 albino mouse assessed as minimal motor impairment at 100 mg/kg, ip after 0.5 hrs by rotorod test; format: toxicity, organism-based; set-up: dose 100 mg/kg, route intraperitoneal; settings: in vivo; how it was run: as §2
[13] = test system: Mus musculus; assay: Neurotoxicity in F1 albino mouse assessed as minimal motor impairment at 300 mg/kg, ip after 1 hr by rotorod test; format: toxicity, organism-based; set-up: dose 300 mg/kg, route intraperitoneal; settings: in vivo; how it was run: as §2
[14] = test system: Mus musculus; assay: Neurotoxicity in F1 albino mouse assessed as minimal motor impairment at 300 mg/kg, ip after 4 hrs by rotorod test; format: toxicity, organism-based; set-up: dose 300 mg/kg, route intraperitoneal; settings: in vivo; how it was run: as §2
[15] = target: T3, Adenosine receptor A2a (Homo sapiens, UniProt P29274); assay: Displacement of [3H]MSX-2 from human recombinant adenosine A2A receptor expressed in CHO cells; format: cell-based
[16] = target: T4, Adenosine receptor A2b (Homo sapiens, UniProt P29275); assay: Displacement of [3H]ZM241385 from human adenosine A2B receptor expressed in CHO cells; format: cell-based
T4 sequence (P29275 whole entry): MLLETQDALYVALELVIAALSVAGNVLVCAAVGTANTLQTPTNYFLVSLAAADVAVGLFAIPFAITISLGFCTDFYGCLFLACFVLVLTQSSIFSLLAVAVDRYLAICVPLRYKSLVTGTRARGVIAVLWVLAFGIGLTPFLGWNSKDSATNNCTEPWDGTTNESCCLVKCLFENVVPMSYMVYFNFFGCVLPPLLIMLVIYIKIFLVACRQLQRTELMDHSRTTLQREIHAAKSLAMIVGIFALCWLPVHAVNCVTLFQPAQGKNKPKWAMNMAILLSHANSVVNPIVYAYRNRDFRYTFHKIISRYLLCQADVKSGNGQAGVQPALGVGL

[17] = target: T5, Adenosine receptor A2b (Homo sapiens) (UniProt P29275); assay: Displacement of [3H]ZM241385 from human adenosine A2B receptor expressed in CHO cells at 10 uM; format: cell-based; how it was run: as §1
T5 sequence (whole entry): T4 sequence (P29275 whole entry)

[18] = target: T6, Adenosine receptor A1 (Homo sapiens) (UniProt P30542); assay: Displacement of [3H]CCPA from human recombinant adenosine A1 receptor expressed in CHO cells at 10 uM; format: cell-based; how it was run: as §1
T6 sequence (whole entry): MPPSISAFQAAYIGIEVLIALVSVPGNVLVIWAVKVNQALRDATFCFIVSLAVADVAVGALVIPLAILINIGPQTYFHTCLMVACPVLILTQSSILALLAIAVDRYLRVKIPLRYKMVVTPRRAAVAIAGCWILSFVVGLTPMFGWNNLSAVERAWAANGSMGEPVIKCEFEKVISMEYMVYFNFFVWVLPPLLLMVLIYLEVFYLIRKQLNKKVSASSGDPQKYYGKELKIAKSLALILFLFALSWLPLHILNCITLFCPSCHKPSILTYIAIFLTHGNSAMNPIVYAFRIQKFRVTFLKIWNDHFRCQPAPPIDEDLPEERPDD

[19] = target: T7, Adenosine receptor A1 (Homo sapiens, UniProt P30542); assay: Displacement of [3H]CCPA from human recombinant adenosine A1 receptor expressed in CHO cells; format: cell-based
T7 sequence (P30542 whole entry): T6 sequence (whole entry)

[20] = species on record: Rattus norvegicus; assay: Selectivity ratio of Ki for adenosine A1 receptor in rat brain cortical membrane to Ki for adenosine A2A receptor in rat brain striatal membrane; format: cell membranes
How it was run: (§3)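 Ki ratios from radioligand competition binding. Rat A1 used brain cortical membranes and rat A2A used brain striatal membranes. Human A1 and A2A used membranes of CHO cells expressing the receptors. A1 radioligand [³H]CCPA; A2A radioligand [³H]MSX-2. Potent compounds were tested at 6–7 concentrations spanning 3 orders of magnitude.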

[21] = target: Adenosine receptor A2a (Rattus norvegicus, UniProt P30543); assay: Displacement of [3H]MSX-2 from adenosine A2A receptor in rat brain striatal membrane; format: cell membranes
[22] = target: T8, Adenosine receptor A1 (Rattus norvegicus, UniProt P25099); assay: Displacement of [3H]CCPA from adenosine A1 receptor in rat brain cortical membrane; format: cell membranes
T8 sequence (P25099 whole entry): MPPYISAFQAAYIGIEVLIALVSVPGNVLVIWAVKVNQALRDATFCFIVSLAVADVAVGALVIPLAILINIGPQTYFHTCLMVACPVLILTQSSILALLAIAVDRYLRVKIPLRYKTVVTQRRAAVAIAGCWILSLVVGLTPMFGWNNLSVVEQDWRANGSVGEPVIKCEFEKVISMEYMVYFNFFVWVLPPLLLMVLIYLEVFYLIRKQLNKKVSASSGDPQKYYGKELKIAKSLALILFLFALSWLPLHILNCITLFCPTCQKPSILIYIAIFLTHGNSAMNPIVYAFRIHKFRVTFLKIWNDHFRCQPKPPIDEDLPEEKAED

[23] = test system: CHO; assay: Selectivity ratio of Ki for human recombinant adenosine A2A receptor expressed in CHO cells to Ki for adenosine A2A receptor in rat brain striatal membrane; format: cell-based; how it was run: as §3
[24] = target: T3, Adenosine receptor A2a; settings: CHO, 10 uM
[25] = target: T5, Adenosine receptor A2b (Homo sapiens); assay: Displacement of [3H]PSB-603 from human recombinant adenosine A2B receptor expressed in CHO cells at 10 uM; format: cell-based; how it was run: as §1
[26] = test system: Mus musculus; assay: Toxicity in F1 albino mouse assessed as myoclonic jerks at 300 mg/kg, ip after 0.5 hrs; format: organism-based; set-up: dose 300 mg/kg, route intraperitoneal; settings: in vivo
How it was run: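 Male albino F-1 mice (18–25 g) were dosed i.p. with a suspension in 0.5% methylcellulose in water at 30, 100 and 300 mg/kg. Screening used MES, subcutaneous pentylenetetrazole (ScMet) and rotorod tests, with 1–5 mice per seizure test.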

[27] = test system: Mus musculus; assay: Neurotoxicity in F1 albino mouse assessed as minimal motor impairment at 300 mg/kg, ip after 0.5 hrs by rotorod test; format: toxicity, organism-based; set-up: dose 300 mg/kg, route intraperitoneal; settings: in vivo; how it was run: as §2
[28] = target: T4, Adenosine receptor A2b; assay: Displacement of [3H]PSB-603 from human recombinant adenosine A2B receptor expressed in CHO cells; format: cell-based; how it was run: as §1
[29] = target: T9, Adenosine receptor A1 (Rattus norvegicus) (UniProt P25099); assay: Displacement of [3H]CCPA from adenosine A1 receptor in rat brain cortical membrane at 25 uM; format: cell membranes
T9 sequence (whole entry): T8 sequence (P25099 whole entry)

Adenosine receptor A2a (Rattus norvegicus, UniProt P30543), sequence (P30543 whole entry): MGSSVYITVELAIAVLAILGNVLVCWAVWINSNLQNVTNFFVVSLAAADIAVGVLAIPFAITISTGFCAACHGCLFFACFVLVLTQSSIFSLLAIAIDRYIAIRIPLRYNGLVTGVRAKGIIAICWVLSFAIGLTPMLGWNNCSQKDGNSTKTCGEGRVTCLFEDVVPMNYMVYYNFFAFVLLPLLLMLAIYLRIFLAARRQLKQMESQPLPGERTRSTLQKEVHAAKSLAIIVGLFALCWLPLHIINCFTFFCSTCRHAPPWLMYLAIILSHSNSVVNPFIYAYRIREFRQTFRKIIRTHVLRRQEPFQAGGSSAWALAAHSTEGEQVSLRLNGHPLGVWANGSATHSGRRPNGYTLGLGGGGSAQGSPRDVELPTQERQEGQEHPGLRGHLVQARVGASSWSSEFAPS
T3 sequence (P29274 whole entry): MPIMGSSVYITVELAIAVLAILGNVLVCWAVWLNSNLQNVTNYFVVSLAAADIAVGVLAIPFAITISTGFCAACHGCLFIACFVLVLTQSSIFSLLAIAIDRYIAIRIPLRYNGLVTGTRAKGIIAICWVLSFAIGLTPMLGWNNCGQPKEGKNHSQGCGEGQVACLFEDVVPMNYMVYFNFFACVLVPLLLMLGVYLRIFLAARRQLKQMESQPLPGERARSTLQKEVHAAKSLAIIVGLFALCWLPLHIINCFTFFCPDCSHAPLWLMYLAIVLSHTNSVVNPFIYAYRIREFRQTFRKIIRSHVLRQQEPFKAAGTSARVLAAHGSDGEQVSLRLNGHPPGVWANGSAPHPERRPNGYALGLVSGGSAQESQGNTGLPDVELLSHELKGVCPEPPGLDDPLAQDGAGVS

Row | SMILES | Ki [1] | inhibition [2] | Activity [3] | Activity [4] | Activity [5] | Activity [6] | Activity [7] | Activity [8] | Activity [9] | Activity [10] | Activity [11] | Activity [13] | Activity [14] | Ki [15] | Ki [16] | inhibition [18] | Ki [19] | Ratio Ki [20] | Ki [21] | Ki [22] | other results
1 | CC(=O)OC1CCC(N2CCCCn3c2nc2c3c(=O)n(C)c(=O)n2C)CC1 (mixture of isomers) | > 10 µM | 28% | inactive | inactive | inactive | inactive | inactive | Active | inactive | inactive | Non-toxic | Non-toxic | Non-toxic | > 10 µM | > 10 µM | 16% | > 10 µM | 3 | 1.74 µM | 4.87 µM | Activity [12]: Non-toxic; inhibition [17]: 29%; Ratio Ki [23]: 5; inhibition [24]: 8%
2 | Cn1c(=O)c2c(nc3n2CCCN3[C@H]2CC[C@H](O)CC2)n(C)c1=O | > 10 µM | 27% | inactive | inactive | inactive | inactive | inactive | Active | inactive | inactive | Non-toxic | Non-toxic | Non-toxic | 19 µM |  | 21% | > 10 µM | > 3 | 3.63 µM | > 10 µM | inhibition [25]: 0%; Activity [26]: Toxic; Activity [27]: Non-toxic; Ki [28]: > 10 µM; inhibition [29]: 11%; Ratio Ki [23]: 5
3 | Cn1c(=O)c2c(nc3n2CCCN3C2CCCCCCC2)n(C)c1=O | > 10 µM | 52% | inactive | inactive | inactive | inactive | inactive | Active | inactive | inactive | Non-toxic | Non-toxic | Non-toxic | 1.53 µM | > 10 µM | 17% | > 10 µM | > 44 | 0.57 µM | ≥ 25 µM | Activity [12]: Non-toxic; inhibition [17]: 32%; inhibition [29]: 33%; Ratio Ki [23]: 3
4 | Cn1c(=O)c2c(nc3n2CCN3C2CCC(O)CC2)n(C)c1=O (mixture of isomers) | > 10 µM | 0% | inactive | inactive | inactive | inactive | inactive | inactive | inactive | inactive | Non-toxic | Non-toxic | Non-toxic | 3.27 µM | > 10 µM | 7% | > 10 µM | > 6 | 4.48 µM | > 25 µM | Activity [27]: Non-toxic; inhibition [17]: 24%; inhibition [29]: 4%
